Consider 25 compounds from ChEMBL document CHEMBL2434847, “Design, synthesis, and structure-activity relationships of novel 6,7-disubstituted-4-phenoxyquinoline derivatives as potential antitumor agents” (Eur J Med Chem, 2013).

The subject of one assay is HT-29. Nature of the assay: Cytotoxicity against human HT-29 cells after 72 hrs by MTT assay. The conditions noted are these: HT-29, 72 h. (In general: Tetrazolium assays rely on reduction of a dye to a coloured formazan, in cell work by metabolically active cells.)
Assay [1] can be described thus: Cytotoxicity against human H460 cells after 72 hrs by MTT assay. The conditions noted are these: NCI-H460, 72 h.
Assay [2] in a line: Cytotoxicity against human U87MG cells after 72 hrs by MTT assay. The format is functional, cell-based, U-87MG ATCC. The conditions noted are these: U-87 MG. The essentials: (§1)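 Cells grown in MEM with 10% FBS; about 4 × 10³ cells per well, preincubated 24 h at 37 °C in 5% CO₂, then exposed to compound for 72 h. Each line tested three times; IC50 is mean of three determinations.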

Another assay relates to A549. Nature of the assay: Cytotoxicity against human A549 cells after 72 hrs by MTT assay. In kind it is functional, cell-based. The following applies: A549, 72 h. The gist of the method: as §1
In the next assay the test system is MKN-45. Description: Cytotoxicity against human MKN45 cells after 72 hrs by MTT assay. The following applies: MKN-45, 72 h.

For the compound `COc1cc2c(Oc3ccc(NC(=O)c4cc(-c5ccc(F)cc5)ccn4)cc3F)ccnc2cc1OCCCN1CCCC1`, the IC50 with HT-29 is 430 nM; in assay [1], 370 nM; in assay [2], 1780 nM; with A549 it was 1800 nM; in the assay with MKN-45, 350 nM.
For `COc1cc2c(Oc3ccc(NC(=O)c4nccc(-c5ccc(F)cc5)n4)cc3F)ccnc2cc1OCCCN1CCCC1`, in that order: 160 nM, 300 nM, 1130 nM, 990 nM and 490 nM.
For `COc1cc2c(Oc3ccc(NC(=O)c4cc(-c5ccccc5F)ccn4)cc3F)ccnc2cc1OCCCN1CCOCC1` the same measures were 400 nM, 680 nM, 3030 nM, 3990 nM and 1310 nM.
Regarding `COc1cc2c(Oc3ccc(NC(=O)c4nccc(-c5ccc(C)cc5)n4)cc3F)ccnc2cc1OCCCN1CCOCC1`, the IC50 in the assay on HT-29 turned out to be 240 nM; in assay [1] it was 300 nM; in assay [2] it was 2400 nM; in the assay with A549, 2240 nM; in the assay with MKN-45 it was 310 nM.
Regarding `COc1cc2c(Oc3ccc(NC(=O)c4nccc(-c5ccc(C)cc5)n4)cc3F)ccnc2cc1OCCCN1CCCCC1`, the IC50 was found to be 620 nM in the assay on HT-29; 230 nM in assay [1]; 1140 nM in assay [2]; 900 nM in the assay with A549; 580 nM in the assay with MKN-45.
For `COc1cc2c(Oc3ccc(NC(=O)c4cc(-c5ccc(C)cc5)ccn4)cc3F)ccnc2cc1OCCCN1CCCC1` the same measures were 350 nM, 160 nM, 560 nM, 1060 nM and 440 nM.
For `COc1cc2c(Oc3ccc(NC(=O)c4cc(-c5ccccc5C)ccn4)cc3F)ccnc2cc1OCCCN1CCN(C)CC1`, in that order: 180 nM, 150 nM, 2030 nM, 1330 nM and 240 nM.
For `COc1cc2c(Oc3ccc(NC(=O)c4nccc(-c5ccccc5)n4)cc3F)ccnc2cc1OCCCN1CCOCC1` the same measures were 150 nM, 240 nM, 1350 nM, 510 nM and 260 nM.
Turning to `COc1cc2c(Oc3ccc(NC(=O)c4nccc(-c5ccc(F)cc5F)n4)cc3F)ccnc2cc1OCCCN1CCCCC1`, the IC50 in the assay with HT-29 turned out to be 400 nM; in assay [1], 550 nM; in assay [2], 780 nM; in the assay with A549 it was 470 nM; in the assay with MKN-45, 1120 nM.
For `COc1cc2c(Oc3ccc(NC(=O)c4cc(-c5ccc(C(F)(F)F)cc5)ccn4)cc3F)ccnc2cc1OCCCN1CCCCC1`, in that order: 230 nM, 360 nM, 1630 nM, 1640 nM and 870 nM.
Turning to `COc1cc2c(Oc3ccc(NC(=O)c4cc(-c5ccccc5)ccn4)cc3F)ccnc2cc1OCCCN1CCN(C)CC1`, the IC50 in the assay with HT-29 amounted to 82 nM; in assay [1] it was 91 nM; in assay [2], 1010 nM; with A549, 340 nM; with MKN-45, 150 nM.
For `COc1cc2c(Oc3ccc(NC(=O)c4cc(-c5ccc(C)cc5)ccn4)cc3F)ccnc2cc1OCCCN1CCOCC1` the same measures were 290 nM, 570 nM, 6790 nM, 3450 nM and 440 nM.
For `COc1cc2c(Oc3ccc(NC(=O)c4nccc(-c5ccc(F)cc5F)n4)cc3F)ccnc2cc1OCCCN1CCN(C)CC1`, in that order: 480 nM, 450 nM, 780 nM, 660 nM and 440 nM.
For `COc1cc2c(Oc3ccc(NC(=O)c4cc(-c5ccc(F)cc5)ccn4)cc3F)ccnc2cc1OCCCN1CCCCC1` the same measures were 1370 nM, 250 nM, 12500 nM, 10100 nM and 1240 nM.
For `COc1cc2c(Oc3ccc(NC(=O)c4cc(-c5ccccc5C)ccn4)cc3F)ccnc2cc1OCCCN1CCOCC1`, the IC50 amounted to 1050 nM in the assay with HT-29, 2130 nM in assay [1] and 1140 nM with MKN-45.
For `COc1cc2c(Oc3ccc(NC(=O)c4cc(-c5ccccc5)ccn4)cc3F)ccnc2cc1OCCCN1CCCCC1`, the IC50 came out at 270 nM in the assay with HT-29; 120 nM in assay [1]; 790 nM in assay [2]; 1800 nM in the assay with A549; 270 nM with MKN-45.
As for `COc1cc2c(Oc3ccc(NC(=O)c4cc(-c5ccccc5)ccn4)cc3F)ccnc2cc1OCCCN1CCCC1`, the IC50 with HT-29 was found to be 120 nM; in assay [1], 130 nM; in assay [2] it was 1010 nM; with A549, 1580 nM; with MKN-45 it was 210 nM.
For `COc1cc2c(Oc3ccc(NC(=O)c4cc(-c5ccccc5)ccn4)cc3F)ccnc2cc1OCCCN1CCOCC1`, in that order: 330 nM, 350 nM, 1280 nM, 3450 nM and 280 nM.
Take `COc1cc2c(Oc3ccc(NC(=O)c4nccc(-c5ccccc5)n4)cc3F)ccnc2cc1OCCCN1CCCC1`: the IC50 amounted to 390 nM in the assay on HT-29, 1120 nM in assay [1] and 1360 nM in the assay with MKN-45.
For `COc1cc2c(Oc3ccc(NC(=O)c4cc(-c5ccccc5F)ccn4)cc3F)ccnc2cc1OCCCN1CCCCC1`, in that order: 320 nM, 130 nM and 180 nM.
For `COc1cc2c(Oc3ccc(NC(=O)c4nccc(-c5ccc(F)cc5)n4)cc3F)ccnc2cc1OCCCN1CCN(C)CC1`, the IC50 in the assay on HT-29 was 42 nM; in assay [1] it was 63 nM; in assay [2] it was 910 nM; in the assay on A549 it was 680 nM; in the assay with MKN-45, 90 nM.
Regarding `COc1cc2c(Oc3ccc(NC(=O)c4cc(-c5ccccc5F)ccn4)cc3F)ccnc2cc1OCCCN1CCCC1`, the IC50 in the assay with HT-29 was 230 nM; in assay [1], 140 nM; in assay [2], 610 nM; in the assay on A549, 430 nM; in the assay on MKN-45, 230 nM.
Turning to `COc1cc2c(Oc3ccc(NC(=O)c4cc(-c5ccc(C(F)(F)F)cc5)ccn4)cc3F)ccnc2cc1OCCCN1CCN(C)CC1`, the figures for the IC50 (in the assay on HT-29; in assay [1]; with MKN-45) were 200 nM, 160 nM and 330 nM, respectively.
For `COc1ccc(-c2ccnc(C(=O)Nc3ccc(Oc4ccnc5cc(OCCCN6CCCCC6)c(OC)cc45)c(F)c3)c2)cc1` the same measures were 690 nM, 200 nM and 570 nM.
For `COc1cc2c(Oc3ccc(NC(=O)c4cc(-c5ccc(C(F)(F)F)cc5)ccn4)cc3F)ccnc2cc1OCCCN1CCCC1`, in that order: 720 nM, 250 nM and 260 nM.

Usually IC50 stands for the concentration that gives 50% inhibition. The low end stands for higher potency, the high end for lower potency.
